Experimental data gathered from unrelated publications.
Protocols differ between the studies behind these lines.
Target: Serine/threonine-protein kinase Nek10 (NEK10, Homo sapiens, UniProt Q6ZWH5)
Residues used in one study (Q6ZWH5 1-1172): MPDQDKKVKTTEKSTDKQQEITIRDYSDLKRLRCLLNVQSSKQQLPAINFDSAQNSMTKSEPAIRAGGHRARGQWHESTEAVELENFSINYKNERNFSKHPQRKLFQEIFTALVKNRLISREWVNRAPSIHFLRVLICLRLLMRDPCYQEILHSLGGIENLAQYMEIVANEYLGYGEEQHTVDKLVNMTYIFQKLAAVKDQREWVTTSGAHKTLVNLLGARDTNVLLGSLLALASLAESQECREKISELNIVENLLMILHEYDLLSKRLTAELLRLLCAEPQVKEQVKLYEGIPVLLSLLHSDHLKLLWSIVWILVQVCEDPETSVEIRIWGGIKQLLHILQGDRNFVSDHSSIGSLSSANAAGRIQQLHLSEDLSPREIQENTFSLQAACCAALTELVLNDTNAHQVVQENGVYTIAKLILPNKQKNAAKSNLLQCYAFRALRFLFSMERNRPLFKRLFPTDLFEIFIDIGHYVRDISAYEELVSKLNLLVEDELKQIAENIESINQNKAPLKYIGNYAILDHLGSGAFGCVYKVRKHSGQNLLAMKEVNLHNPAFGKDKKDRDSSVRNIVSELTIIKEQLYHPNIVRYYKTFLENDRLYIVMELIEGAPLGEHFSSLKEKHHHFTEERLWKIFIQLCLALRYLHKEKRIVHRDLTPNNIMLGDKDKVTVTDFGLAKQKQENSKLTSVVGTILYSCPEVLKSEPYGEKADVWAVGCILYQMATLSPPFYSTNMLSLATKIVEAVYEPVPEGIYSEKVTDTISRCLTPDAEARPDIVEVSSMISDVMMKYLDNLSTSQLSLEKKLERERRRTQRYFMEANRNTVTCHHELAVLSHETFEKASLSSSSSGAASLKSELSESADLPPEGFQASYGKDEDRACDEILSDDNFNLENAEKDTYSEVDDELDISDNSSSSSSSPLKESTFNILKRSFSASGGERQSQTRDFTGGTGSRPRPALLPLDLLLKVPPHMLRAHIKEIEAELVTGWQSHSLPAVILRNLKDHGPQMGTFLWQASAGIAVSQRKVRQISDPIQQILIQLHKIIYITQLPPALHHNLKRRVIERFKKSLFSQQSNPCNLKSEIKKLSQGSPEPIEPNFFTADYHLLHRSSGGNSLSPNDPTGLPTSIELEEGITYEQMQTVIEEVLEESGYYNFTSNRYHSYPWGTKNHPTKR

| Structure (SMILES) | assay | conditions | remaining binding |
| --- | --- | --- | --- |
| O=C(Nc1c[nH]nc1C(=O)NC1CCNCC1)c1cc(F)cc(F)c1 | binding, competition with immobilised ligand | 1 µM | 100% |
| c1cncc(-c2cccc(Nc3nccc(NC4CCCCC4)n3)c2)c1 | binding, competition with immobilised ligand | 10 µM | 1.6% |
| O=C(c1ccc(Nc2ncc(Cl)c(-c3ccc(Cl)s3)n2)cc1)N1CCC(N2CCCC2)CC1 | binding, competition with immobilised ligand | 1 µM | 30% |
| CNC(=O)c1ccc(Nc2ncc(C(F)(F)F)c(NCc3nccnc3N(C)S(C)(=O)=O)n2)cc1 | cell-free assay, competition with immobilised ligand | 0.1 µM | 100% |
| COc1cnc(Nc2cccc(S(N)(=O)=O)c2)nc1N1CCN(c2ccccc2)C(=O)C1 | binding, competition with immobilised ligand | 1 µM | 90% |
| Nc1ncc2c(n1)-c1c([nH]c3ccc(C#CC4CC4)cc13)CCCC2 | binding, competition with immobilised ligand | 1 µM | 79% |
| O=C(c1ccc(Nc2nccc(-c3cc4ccccc4s3)n2)cc1)N1CCC(N2CCCC2)CC1 | binding, competition with immobilised ligand | 1 µM | 43% |
| Cc1c[nH]c2nccc(Oc3c(F)cc(Nc4cc(Cl)nc(N)n4)cc3F)c12 | cell-free assay, competition with immobilised ligand | 0.1 µM | 75% |
| CN(C)c1nccc(-c2cnc3ncccn23)n1 | binding | 1 µM | 59% |
| O=C(NCCCN1CCOCC1)c1ccc(Nc2ncc(Cl)c(-c3ccc(Cl)s3)n2)cc1 | binding, competition with immobilised ligand | 1 µM | 48% |
| CN(c1nccc(-c2cnn3ncccc23)n1)C1CC1 | binding | 1 µM | 100% |
| COc1cc(-c2cn(C3CCc4ccccc4N(CC(F)(F)F)C3=O)nn2)ccc1-n1ccc(C)n1 (stereo not drawn) | cell-free assay, competition with immobilised ligand | 1 µM | 81% |
| C[C@H]1CCN(c2nccc(-c3cnn4ncccc34)n2)C1 | binding | 1 µM | 91% |
| O=C(Nc1cccnn1)N1CCC(=Cc2cccc(Oc3ccc(C(F)(F)F)cn3)c2)CC1 | cell-free assay, competition with immobilised ligand | 1 µM | 100% |
| CNC(=O)[C@@H]1CC[C@@H](n2c(-c3ccc4cnccc4c3)nc3ccc(C(=O)NCc4cccc(C(N)=O)c4)cc32)C1 | binding, competition with immobilised ligand | 1 µM | 92% |
| N[C@@H]1CCN(c2nccc(-c3cnn4ncccc34)n2)C1 | binding | 1 µM | 100% |
| CCOCCn1cc(C(=O)Nc2ccc(-n3nc(-c4cccnc4)cc3C(F)(F)F)cn2)ccc1=O | cell-free assay, competition with immobilised ligand | 1 µM | 94% |
| C=CC(=O)N1CCC(C(=O)NCC(=O)N2CCN(c3nc(-c4cnc(N)nc4C(F)F)nc(N4CCOCC4)n3)CC2)CC1 | binding, competition with immobilised ligand | 1 µM | 76% |
